Assay results as given in paper PMC3848259 (Cellular signalling, 2013).
Entries after “also recorded” stand apart in the source; their conditions may differ.

What was measured:
[1] = biological target: T1, RGS4-Gαo binding (Rattus norvegicus, UniProt P49799); experiment: FCPIA reversibility; settings: 100 μM compound; for inhibition of RGS4-G-protein binding: FCPIA; for reversibility of RGS4 inhibition: beads washed three times, ten minute washing period
T1 sequence (P49799 52-205): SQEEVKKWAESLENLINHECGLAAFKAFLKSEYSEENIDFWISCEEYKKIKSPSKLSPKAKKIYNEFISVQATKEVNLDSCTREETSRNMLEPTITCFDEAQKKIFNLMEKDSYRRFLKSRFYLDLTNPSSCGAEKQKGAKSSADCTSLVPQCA
In short: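 Biotinylated RGS4 on streptavidin Luminex beads preincubated 30 min at room temperature with 100 μM test compound or DMSO, then washed three times in 50 mM HEPES pH 7.4/100 mM NaCl/0.1% lubrol/1% BSA. Beads split: one set re-dosed with 100 μM compound, other DMSO. Each then mixed with AlexaFluor 532-Gαo (30 nM final) plus GDP·AlF4/1 mM MgCl. Binding read by flow cytometry. Three independent experiments.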

[2] = biological target: T1, RGS4-Gαo binding; experiment: Flow Cytometry Protein Interaction Assay; settings: read-out: FCPIA IC50, compounds 100 nM-100 μM, three independent experiments
In short: (§1)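 Multiplexed bead assay: biotinylated MBP-Δ51 RGS4, cysteine-free Δ51 RGS4 (seven RGS-box Cys→Ala) and His-tagged RGS8 (61–198) on separate streptavidin Luminex bead sets. Buffer 50 mM HEPES pH 7.4, 100 mM NaCl, 0.1% lubrol, 1% BSA. Test compound (100 nM–100 μM) for 15 min at RT. AlexaFluor532-Gαo (30 nM final) with GDP·AlF4 and 1 mM MgCl for 30 min at RT. Read by flow cytometry; nonlinear regression.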

[3] = biological target: T2, RGS4 stimulation of Gαi1 (R178M/A326S) GTP hydrolysis (Rattus norvegicus, UniProt P49799); experiment: Receptor-independent steady-state GTPase acceleration protein assay; type: biochemical; settings: read-out: SS-GAP IC50; 200 nM Δ51 RGS4-MBP, 6 μM Gαi1 (R178M/A326S), 300 μM GTP
T2 sequence (P49799 52-205): T1 sequence (P49799 52-205)
In short: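 Receptor-independent GTPase: Δ51 RGS4 (residues 52-205)-MBP with His-tagged Gαi1 R178M/A326S. Buffer: 50 mM HEPES pH 7.4, 100 mM NaCl, 0.01% Lubrol, 5 mM MgCl, 10 μg/mL BSA. Test compound in half-log steps, 100 nM–100 μM. Started with GTP; 120 min at room temperature. Quenched with HCl/malachite green plus citrate stabiliser, 20 min, then A630. IC50 by nonlinear regression; three independent experiments, duplicate wells.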

[4] = tested on: RGS4 in HEK293-FlpIn-TREx/M3R/RGS4 cells; experiment: Cell-based calcium signaling assay in M3-R4 cells; set-up: species or system human; settings: read-out: Cellular Activity IC50, Dox treated, carbachol-stimulated calcium
[5] = biological target: T3, RGS7 (Homo sapiens, UniProt P49802); experiment: Multiplexed FCPIA, RGS7; type: binding; settings: 100 nM to 100 μM, RGS7 lacks cysteine residues
T3 sequence (P49802 333-448 limits assumed): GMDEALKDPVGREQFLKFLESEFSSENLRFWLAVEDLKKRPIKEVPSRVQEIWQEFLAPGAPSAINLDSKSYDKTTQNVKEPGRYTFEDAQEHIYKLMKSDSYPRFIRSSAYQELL

[6] = biological target: T4, RGS19 (Homo sapiens, UniProt P49795); experiment: Multiplexed FCPIA, RGS19; type: binding; settings: 100 nM to 100 μM
T4 sequence (P49795 1-206 limits assumed): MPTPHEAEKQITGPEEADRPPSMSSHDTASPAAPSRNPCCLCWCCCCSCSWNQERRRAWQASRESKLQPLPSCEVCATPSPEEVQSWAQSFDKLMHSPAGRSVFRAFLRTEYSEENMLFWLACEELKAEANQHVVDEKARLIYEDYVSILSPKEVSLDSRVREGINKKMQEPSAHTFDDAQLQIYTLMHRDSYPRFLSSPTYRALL
In short: (§2)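 Biotinylated RGS proteins (RGS16 full-length, RGS19 ΔC11, both MBP fusions) were each coupled to separate streptavidin Luminex bead sets and pooled per well. Buffer: 50 mM HEPES pH 7.4, 100 mM NaCl, 0.1% lubrol, 1% BSA. Test compound (100 nM–100 μM) or DMSO added for 15 min at room temperature. AlexaFluor 532-Gαo (30 nM final) with GDP·AlF4/1 mM MgCl added for 30 min. Flow-cytometric binding read; nonlinear regression.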

[7] = biological target: T5, RGS16 (Homo sapiens, UniProt O15492); experiment: Multiplexed FCPIA, RGS16; type: binding; settings: 100 nM to 100 μM
T5 sequence (O15492 1-202): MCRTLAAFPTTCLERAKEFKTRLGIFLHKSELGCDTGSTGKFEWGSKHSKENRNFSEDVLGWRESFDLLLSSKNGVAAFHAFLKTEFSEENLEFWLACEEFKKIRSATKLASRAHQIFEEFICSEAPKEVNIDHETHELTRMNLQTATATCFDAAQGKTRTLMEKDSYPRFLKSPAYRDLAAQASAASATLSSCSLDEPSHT
In short: as §2

[8] = biological target: RGS4 (-Cys) (Homo sapiens, UniProt P49798, C132A/C148A/C183A/C197A/C204A/C71A/C95A); experiment: Multiplexed FCPIA, RGS4 lacking cysteines; type: binding
Chain of RGS4 (-Cys) (P49798 52-205 C71A/C95A/C132A/C148A/C183A/C197A/C204A limits assumed, species assumed): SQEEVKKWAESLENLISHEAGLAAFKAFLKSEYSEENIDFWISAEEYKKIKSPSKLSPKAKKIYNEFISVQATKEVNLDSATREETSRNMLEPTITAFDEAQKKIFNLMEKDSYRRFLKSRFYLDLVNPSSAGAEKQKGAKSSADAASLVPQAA
In short: as §1

[9] = biological target: T6, RGS8 (Homo sapiens, UniProt P57771); experiment: Multiplexed FCPIA, RGS8; type: binding
T6 sequence (P57771 61-198 isoform P57771-2): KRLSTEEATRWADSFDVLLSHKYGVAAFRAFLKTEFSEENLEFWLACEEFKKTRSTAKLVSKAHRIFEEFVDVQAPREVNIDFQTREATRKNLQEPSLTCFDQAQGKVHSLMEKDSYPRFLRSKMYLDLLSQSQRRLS
In short: as §1

Compound: Cc1ccc(/C=C2\C(=O)NC(=S)N(c3ccc(F)cc3)C2=O)s1 [CID 1389577]
- inhibition of RGS4-G-protein binding [1]: greater than 85%
- reversibility of RGS4 inhibition [1]: more than 50%
- IC50 [2]: 18.3 µM
- IC50 [3]: 10.9 µM
- IC50 [4]: 15 µM
- activity towards RGS7 [5]: showed activity towards RGS7; also recorded: activity was observed

Compound: COc1ccc(NC(=O)/C(Cl)=C(/Cl)[S+]([O-])Cc2ccccc2)cn1 (stereo not drawn) [CID 1472216]
- IC50 [2]: 1.7 ± 0.5 µM
- IC50 [3]: 1.6 ± 0.4 µM

Compound: CN1C(=O)/C(=C\c2ccc(Br)s2)C(=O)NC1=S [CID 1777233]
- inhibition of RGS4-G-protein binding [1]: greater than 85%
- reversibility of RGS4 inhibition [1]: more than 50%
- potency difference RGS4 versus RGS19 [6]: 2 fold
- IC50 [2]: 15.3 µM
- IC50 [3]: 9.4 µM
- IC50 [4]: 20 µM

Compound: O=C1NC(=S)N(c2ccccc2F)C(=O)/C1=C\c1cccs1 [CID 1905297]
- inhibition of RGS4-G-protein binding [1]: greater than 85%
- reversibility of RGS4 inhibition [1]: more than 50%
- IC50 [2]: 27.9 µM
- IC50 [3]: 35.6 µM
- IC50 [4]: 23.8 µM

Compound: O=C1N=c2ccccc2=C1c1c(O)n(-c2cccc(F)c2)[nH]c1=O [CID 5428579]
- inhibition of RGS4-G-protein binding [1]: greater than 85%
- reversibility of RGS4 inhibition [1]: more than 50%
- IC50 [2]: 8.2 µM
- IC50 [3]: 55.8 µM
- activity against RGS16 [7]: activity was observed
- IC50 [4]: 35.5 µM
- activity towards RGS7 [5]: showed activity towards RGS7; also recorded: activity was observed

Compound: Br.CCCN1CCc2cc(O)cc3c2[C@H]1Cc1ccc(O)c(O)c1-3 [CID 10069059]
- Inhibition of Gα binding to RGS4 (-Cys) [8]: Inhibition of Gα binding to RGS4 (-Cys) or RGS8 occurred
- Inhibition of Gα binding to RGS8 [9]: Inhibition of Gα binding to RGS4 (-Cys) or RGS8 occurred

Compound: Br.CN1CCc2cc(O)cc3c2[C@H]1Cc1ccc(O)c(O)c1-3 [CID 11957531]
- Inhibition of Gα binding to RGS4 (-Cys) [8]: Inhibition of Gα binding to RGS4 (-Cys) or RGS8 occurred
- Inhibition of Gα binding to RGS8 [9]: Inhibition of Gα binding to RGS4 (-Cys) or RGS8 occurred
